Compounds with a hit are over-represented: about 3.7% of the library has one in this group of screens.
Granule exo inh: LAMP-1 surface exposure blockers, TALL-104 cells – cell-based, flow cytometry, MLPCN library, primary screen; 360,000 tested, 0.66% active; AID 651702, 2012; TALL-104 LAMP-1 surface exposure; cells stimulated with thapsigargin and PMA; inhibition, % at 10 µM;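 active means inhibition above about 55%, limit read from the data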
Myeloid diff 2: induction of myeloid progenitor differentiation, primary screen, cell-based, flow cytometry, MLPCN library; ER-HoxA9 myeloid progenitors, lysozyme-GFP differentiation; calls only at 10 µM; 360,000 tested, 1% active; AID 624256, 2012;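 active means normalized GFP-positive differentiation at or above the plate's own cutoff, the solvent-only control mean plus 3 SD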;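 further: cells exposed to compound for four days before flow analysis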
EBI2 antag: EBI2 receptor antagonists, beta-arrestin recruitment, primary screen, cell-based, luminescence, 7a,25-OHC stimulation, uHTS. G-protein coupled receptor 183 (Homo sapiens), P32249. 7a,25-OHC stimulated. inhibition, % at 5 µM. 360,000 tested, 0.81% active; in the data active means inhibition above about 38%;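 further: enzyme fragment complementation signal reports receptor beta-arrestin coupling in cells; 0% = agonist plus DMSO wells and 100% = wells without agonist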
MC4R ag barr: MC4R agonists recruiting beta-arrestin, primary screen, cell-based, luminescence, agonist arm of biased-ligand search | Melanocortin receptor 4 (Homo sapiens), P32245 | U2OS MC4R beta-arrestin complementation; percent of melanotan II response, DMSO zero | activation, % at 8.9 µM | 360,000 tested, 0.98% active | AID 540308, 2011;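 active means activation above a per-plate cutoff, the mean activation of sample wells on that plate plus 3 SD, cut at about 8% in these data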
Target sequence (P32245 whole entry, looked up): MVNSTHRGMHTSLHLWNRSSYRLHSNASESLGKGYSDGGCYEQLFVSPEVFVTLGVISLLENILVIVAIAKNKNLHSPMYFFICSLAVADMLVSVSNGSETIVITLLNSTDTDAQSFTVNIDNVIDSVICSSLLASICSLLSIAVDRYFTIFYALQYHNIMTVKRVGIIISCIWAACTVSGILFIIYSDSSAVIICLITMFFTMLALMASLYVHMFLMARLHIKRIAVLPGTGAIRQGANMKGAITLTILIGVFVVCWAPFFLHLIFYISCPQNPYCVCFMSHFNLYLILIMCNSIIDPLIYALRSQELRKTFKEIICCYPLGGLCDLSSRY
MC4R antagonist: MC4R antagonists of cAMP signaling, primary screen, cell-based, TR-FRET, antagonist arm of biased-ligand search | Melanocortin receptor 4 (Homo sapiens), P32245 | MC4R-expressing cells, MTII-stimulated cAMP, LANCE TR-FRET | inhibition, % at 6.5 µM | 360,000 tested, 0.48% active;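 active means inhibition above its plate's cutoff, the mean of tested wells on that plate plus 3 SD, cut at about 29% in these data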;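 further: 0% = Melanotan II alone and 100% = Melanotan II plus saturating MCL0020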
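material = U2OS cells stably expressing human melanocortin 4 receptor (MC4R) | also added = Melanotan II challenge | dosing = single nominal compound dose of 6.5 µM | detection = TR-FRET with Eu-cAMP and labeled anti-cAMP, 671 nm | replication = singlicate | timing = compound 30 min, challenge 1 h, detection 1 h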
EBI2 antag conf: EBI2 antagonist hit retest, beta-arrestin, confirmation, cell-based, single concentration, luminescence, 7a,25-OHC stimulation; inhibition, % at 5 µM; shares compounds with EBI2 antag; 7a,25-OHC antagonism; AID 651997, 2013; 2,400 tested, 29% active;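 active means inhibition of at least 50%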
EBI2 agonist: EBI2 agonist activity of antagonist hits, confirmation, counter-screen for EBI2 antagonist project, cell-based, single concentration, agonist mode, luminescence; shares compounds with EBI2 antag; EBI2-expressing cells, 60 min; 0% vehicle, 100% 7α,25-dihydroxycholesterol control; activation, % at 5 µM; 2,400 tested, under 10 active;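 active means activation of at least 50%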
bGal counter: E. coli beta-galactosidase enzyme inhibition, confirmation, counter-screen for EBI2 antagonist project, biochemical, luminescence, single concentration; shares compounds with EBI2 antag; purified beta-galactosidase, luminescent Galacton Star, 15 min; 2,400 tested, 1% active; inhibition, % at 5 µM;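 active means replicate-average signal at least 3 plate SD below neutral wells, shown as high inhibition, flagging enzyme-inhibiting false positives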;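 further: 0% = DMSO wells with enzyme and 100% = wells lacking enzyme; higher means stronger loss of beta-gal luminescence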
An asterisk follows results filed as active; i = inactive; . = no result shown; + = active, no number.

SMILES	Granule exo inh	Myeloid diff 2	EBI2 antag	MC4R ag barr	MC4R antagonist	EBI2 antag conf	EBI2 agonist	bGal counter
Nc1n[nH]c(CO)n1	-2	i	-11	0	8	.	.	.
COc1cc(NC(=O)c2ccc(-c3cnn(C)c3)c3ccoc23)cc(OC)c1OC	-7	i	8	0	6	.	.	.
COc1ccc(N2CCN(C(=O)c3ccc4[nH]c(C)c(C)c4c3)CC2)cc1	0	i	85*	-2	-1	73*	1	-7
Cc1cccc(C(=O)O[C@@H]2[C@H](Cc3ccccc3)NS(=O)(=O)[C@H]3C[C@@H]4C=C[C@]23O4)c1	0	i	8	0	8	.	.	.
Nc1c(Cl)c(Cl)nc(C(=O)OCC(=O)NC2CCCCC2)c1Cl	-2	i	-8	-1	0	.	.	.
CC1CN(C(=O)c2ccc(OC3CCN(Cc4ccccn4)CC3)cc2)CCN1C (stereo not given)	-4	i	-9	-1	-5	.	.	.
Cc1cc(C(C)(C)C)cc(C)c1C(=O)O	-3	i	9	1	16	.	.	.
COc1ccc(S(=O)(=O)N2CCN(C(=O)NCc3ccc(C)cc3)CC2)cc1	1	i	77*	-2	11	60*	2	0
Cc1cccc(-c2nnc(SCC(=O)c3ccc(O)cc3O)n2C)c1	14	i	-9	0	16	.	.	.
COc1ccc(Cc2nnc(Nc3ccccc3)s2)cc1Br	-11	+	35*	5	8	19	0	9
Cc1ccc(NC2=CC(=O)C(=O)c3ccccc32)cc1	1	i	5	1	-16	.	.	.
CC1=C(C(=O)OCC2CCCO2)C(c2cccc(C(F)(F)F)c2)C2=C(CC(c3ccco3)CC2=O)N1 (stereo not given)	0	i	53*	1	8	30	0	5
O=C(Nc1ccc2c(c1)OCCO2)C(c1ccnc2ccccc12)N1CCN(C/C=C/c2ccccc2)CC1 (stereo not given)	-5	i	50*	.	.	42	0	-1
COc1ccc(NC(=O)CCC(=O)Nc2cc(OC)c(NC(=O)c3cccs3)cc2OC)cc1	-10	i	8	1	2	.	.	.
O=C(/C=C/c1cccs1)N1CCN(c2ccc(F)cc2)CC1	-8	i	55*	-3	-6	36	1	7
COc1cccc(-c2cc(C(=O)N3CCN(C(c4ccccc4)c4ccccc4)CC3)no2)c1	2	i	87*	-1	8	81*	1	-6
CCOC(=O)N1CCN(C(=O)c2cc3ccc(OC)cc3[nH]2)CC1	0	i	59*	-2	9	24	0	7
Cc1nc(NC(=O)CSc2nnc(-c3ccccc3)c(-c3ccccc3)n2)c(Cl)cc1Cl	5	i	42*	1	3	25	1	3
COc1ccc(N(C(=O)Cn2nnc(-c3ccc(Cl)cc3)n2)C(C(=O)NCC2CCCO2)c2ccc(C)cc2)cc1 (stereo not given)	1	i	61*	0	3	22	-1	-7
CC(C)c1ccccc1OCCNC(=O)c1cncc(Br)c1	2	i	47*	1	0	16	-2	-7
